Laboratory results taken from ChEMBL document CHEMBL1137333, “Synthesis, radiosynthesis, and biological evaluation of carbon-11 labeled 2beta-carbomethoxy-3beta-(3'-((Z)-2-haloethenyl)phenyl)nortropanes: candidate radioligands for in vivo imaging of the serotonin transporter with positron emission tomography” (J Med Chem, 2006).

Legend:
Cynomolgus monkey [1] = experiment: Uptake in anesthetized cynomolgus monkey putamen after 45.0 mins; type: ADME, organism-based; settings: in vivo, 0.75 h
Procedure, shortened: (§1)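 Baseline microPET (Concorde P4) scan in anesthetized cynomolgus monkeys after injection of the carbon-11 labeled tracer, with no chase drug. Regional brain time-activity curves were followed over the scan. Tracer radiochemical purity and specific activity were determined by analytical HPLC at the time of injection.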

Cynomolgus monkey [2] = experiment: Uptake in anesthetized cynomolgus monkey medulla after 9.5 mins; type: ADME, organism-based, Medulla of organ; settings: in vivo
Procedure, shortened: (§2)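 Baseline microPET scan (P4 scanner) of anesthetized cynomolgus monkeys after injection of the carbon-11 labelled nortropane tracer. Two baseline studies were run per tracer. Radioactivity was followed over time in regional brain time-activity curves.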

Cynomolgus monkey [3] = experiment: Ratio of uptake in caudate to cerebellum of anesthetized cynomolgus monkey after 85 mins; type: ADME, organism-based; settings: in vivo
Procedure, shortened: (§3)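 Baseline microPET (Concorde P4) in anesthetized cynomolgus monkey after injection of the [11C]-labelled tracer. Regional time-activity curves were taken, and each region's uptake was divided by cerebellum uptake (low-SERT reference) at 65, 85 and 105 min postinjection.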

Cynomolgus monkey [4] = experiment: Uptake in anesthetized cynomolgus monkey medulla after 22.5 mins; type: ADME, organism-based, Medulla of organ; settings: in vivo, 0.375 h; procedure, shortened: as §2
Cynomolgus monkey [5] = experiment: Uptake in anesthetized cynomolgus monkey thalamus after 55.0 mins; type: ADME, organism-based; settings: in vivo; procedure, shortened: as §1
Cynomolgus monkey [6] = experiment: Uptake in anesthetized cynomolgus monkey medulla after 3.5 mins; type: ADME, organism-based, Medulla of organ; settings: in vivo; procedure, shortened: as §2
Cynomolgus monkey [7] = experiment: Uptake in anesthetized cynomolgus monkey frontal after 9.5 mins; type: ADME, organism-based, Frontal cortex; settings: in vivo; procedure, shortened: as §2
Cynomolgus monkey [8] = experiment: Uptake in anesthetized cynomolgus monkey midbrain after 15.5 mins; type: ADME, organism-based; settings: in vivo; procedure, shortened: as §2
Cynomolgus monkey [9] = experiment: Ratio of uptake in putamen to cerebellum of anesthetized cynomolgus monkey after 65 mins; type: ADME, organism-based; settings: in vivo; procedure, shortened: as §3
Cynomolgus monkey [10] = experiment: Uptake in anesthetized cynomolgus monkey medulla after 115.0 mins; type: ADME, organism-based, Medulla of organ; settings: in vivo; procedure, shortened: as §2
Cynomolgus monkey [11] = experiment: Ratio of uptake in thalamus to cerebellum of anesthetized cynomolgus monkey after 85 mins; type: ADME, organism-based; settings: in vivo; procedure, shortened: as §3
Cynomolgus monkey [12] = experiment: Uptake in anesthetized cynomolgus monkey midbrain after 27.5 mins; type: ADME, organism-based; settings: in vivo; procedure, shortened: as §2
Cynomolgus monkey [13] = experiment: Uptake in anesthetized cynomolgus monkey putamen after 1.5 mins; type: ADME, organism-based; settings: in vivo, 0.025 h; procedure, shortened: as §1
Cynomolgus monkey [14] = experiment: Uptake in anesthetized cynomolgus monkey thalamus after 9.5 mins; type: ADME, organism-based; settings: in vivo; procedure, shortened: as §1
Cynomolgus monkey [15] = experiment: Uptake in anesthetized cynomolgus monkey frontal after 75.0 mins; type: ADME, organism-based, Frontal cortex; settings: in vivo, 1.25 h; procedure, shortened: as §2
Cynomolgus monkey [16] = experiment: Uptake in anesthetized cynomolgus monkey cerebellum after 18.5 mins; type: ADME, organism-based, Macaca mulatta; settings: rhesus monkey, in vivo
Procedure, shortened: (§4)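 Baseline microPET (Concorde P4) regional brain time-activity curves in anesthetized cynomolgus monkey following injection of the [11C]-labelled tracer, with radioactivity followed over the scan.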

Cynomolgus monkey [17] = experiment: Uptake in anesthetized cynomolgus monkey midbrain after 45.0 mins; type: ADME, organism-based; settings: in vivo, 0.75 h; procedure, shortened: as §2
Cynomolgus monkey [18] = experiment: Uptake in anesthetized cynomolgus monkey occipital after 4.5 mins; type: ADME, organism-based, Occipital cortex; settings: in vivo, 0.075 h; procedure, shortened: as §2
Cynomolgus monkey [19] = experiment: Uptake in anesthetized cynomolgus monkey medulla after 1.5 mins; type: ADME, organism-based, Medulla of organ; settings: in vivo, 0.025 h; procedure, shortened: as §2
Cynomolgus monkey [20] = experiment: Uptake in anesthetized cynomolgus monkey thalamus after 105.0 mins; type: ADME, organism-based; settings: in vivo, 1.75 h; procedure, shortened: as §1
Cynomolgus monkey [21] = experiment: Uptake in anesthetized cynomolgus monkey caudate after 75.0 mins; type: ADME, organism-based, Caudate nucleus; settings: in vivo, 1.25 h; procedure, shortened: as §4
Cynomolgus monkey [22] = experiment: Uptake in anesthetized cynomolgus monkey pons after 85.0 mins; type: ADME, organism-based; settings: in vivo; procedure, shortened: as §1
Cynomolgus monkey [23] = experiment: Uptake in anesthetized cynomolgus monkey pons after 55.0 mins; type: ADME, organism-based; settings: in vivo; procedure, shortened: as §1
Cynomolgus monkey [24] = experiment: Uptake in anesthetized cynomolgus monkey medulla after 2.5 mins; type: ADME, organism-based, Medulla of organ; settings: in vivo; procedure, shortened: as §2
Cynomolgus monkey [25] = experiment: Uptake in anesthetized cynomolgus monkey medulla after 105.0 mins; type: ADME, organism-based, Medulla of organ; settings: in vivo, 1.75 h; procedure, shortened: as §2
Cynomolgus monkey [26] = experiment: Uptake in anesthetized cynomolgus monkey pons after 15.5 mins; type: ADME, organism-based; settings: in vivo; procedure, shortened: as §1
Cynomolgus monkey [27] = experiment: Uptake in anesthetized cynomolgus monkey medulla after 15.5 mins; type: ADME, organism-based, Medulla of organ; settings: in vivo; procedure, shortened: as §2
Cynomolgus monkey [28] = experiment: Uptake in anesthetized cynomolgus monkey thalamus after 18.5 mins; type: ADME, organism-based; settings: in vivo; procedure, shortened: as §1
Cynomolgus monkey [29] = experiment: Uptake in anesthetized cynomolgus monkey putamen after 3.5 mins; type: ADME, organism-based; settings: in vivo; procedure, shortened: as §1
Cynomolgus monkey [30] = experiment: Ratio of uptake in caudate to cerebellum of anesthetized cynomolgus monkey after 65 mins; type: ADME, organism-based; settings: in vivo; procedure, shortened: as §3
Cynomolgus monkey [31] = experiment: Uptake in anesthetized cynomolgus monkey frontal after 27.5 mins; type: ADME, organism-based, Frontal cortex; settings: in vivo; procedure, shortened: as §2
Cynomolgus monkey [32] = experiment: Ratio of uptake in occipital to cerebellum of anesthetized cynomolgus monkey after 105 mins; type: ADME, organism-based; settings: in vivo, 1.75 h; procedure, shortened: as §3
Cynomolgus monkey [33] = experiment: Uptake in anesthetized cynomolgus monkey putamen after 85.0 mins; type: ADME, organism-based; settings: in vivo; procedure, shortened: as §1
Cynomolgus monkey [34] = experiment: Ratio of uptake in occipital to cerebellum of anesthetized cynomolgus monkey after 85 mins; type: ADME, organism-based; settings: in vivo; procedure, shortened: as §3
Cynomolgus monkey [35] = experiment: Ratio of uptake in frontal to cerebellum of anesthetized cynomolgus monkey after 85 mins; type: ADME, organism-based; settings: in vivo; procedure, shortened: as §3

Molecule [11CH3]OC(=O)[C@@H]1C2CCC(C[C@@H]1c1cccc(/C=C/I)c1)N2 (stereo not given in full) has a Drug uptake (Cynomolgus monkey [1]) of 7.16, a Drug uptake (Cynomolgus monkey [2]) of 6.22 and a Ratio (Cynomolgus monkey [3]) of 1.5. It also gave a Drug uptake (Cynomolgus monkey [4]) of 6.95, a Drug uptake (Cynomolgus monkey [5]) of 7.12 and a Drug uptake (Cynomolgus monkey [6]) of 2.62. The Drug uptake (Cynomolgus monkey [7]) was 3.33, the Drug uptake (Cynomolgus monkey [8]) was 6.42 and the Ratio (Cynomolgus monkey [9]) was 1.6. For the same molecule, the Drug uptake (Cynomolgus monkey [10]) was 6.11, the Ratio (Cynomolgus monkey [11]) was 1.8 and the Drug uptake (Cynomolgus monkey [12]) was 7.14. For the same molecule, the Drug uptake (Cynomolgus monkey [13]) was 0.35, the Drug uptake (Cynomolgus monkey [14]) was 5.29 and the Drug uptake (Cynomolgus monkey [15]) was 3.73. For the same molecule, the Drug uptake (Cynomolgus monkey [16]) was 5.74, the Drug uptake (Cynomolgus monkey [17]) was 7.66 and the Drug uptake (Cynomolgus monkey [18]) was 2.44. For the same molecule, the Drug uptake (Cynomolgus monkey [19]) was 0.39, the Drug uptake (Cynomolgus monkey [20]) was 6.3 and the Drug uptake (Cynomolgus monkey [21]) was 5.71. The Drug uptake (Cynomolgus monkey [22]) was 5.86, the Drug uptake (Cynomolgus monkey [23]) was 6.13 and the Drug uptake (Cynomolgus monkey [24]) was 1.4. It also gave a Drug uptake (Cynomolgus monkey [25]) of 6.25, a Drug uptake (Cynomolgus monkey [26]) of 5.23 and a Drug uptake (Cynomolgus monkey [27]) of 6.72. For the same molecule, the Drug uptake (Cynomolgus monkey [28]) was 6.41, the Drug uptake (Cynomolgus monkey [29]) was 2.12 and the Ratio (Cynomolgus monkey [30]) was 1.3. For the same molecule, the Drug uptake (Cynomolgus monkey [31]) was 4.09, the Ratio (Cynomolgus monkey [32]) was 1.1 and the Drug uptake (Cynomolgus monkey [33]) was 6.58. It also gave a Ratio (Cynomolgus monkey [34]) of 1 and a Ratio (Cynomolgus monkey [35]) of 1.1.
